Legend:
[1] = tested on: K562; experiment: Ability to induce cells in S phase; assay type: functional, Homo sapiens; design: concentration or dose not given beside the values
Outline: (§1)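 K562 human leukemic cells exposed continuously to test compound at 5 μM for 24 h. 10⁶ cells/mL resuspended in propidium iodide, held at 4 °C overnight, analysed by flow cytometry for DNA content. Doublets and aggregates excluded on FL2-area/FL2-width plot. Fraction of population in G0/G1, S and G2/M calculated.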

[2] = tested on: K562; experiment: Ability to induce cells in G0/G1 phase; assay type: functional, Homo sapiens; design: concentration or dose not given beside the values; outline: as §1
[3] = tested on: K562; experiment: Ability to induce cells in G2/M phase; assay type: functional, Homo sapiens; design: concentration or dose not given beside the values; outline: as §1
[4] = tested on: K562; experiment: Inhibitory concentration against K562 cell line; assay type: functional, cell-based; conditions: Homo sapiens
Outline: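 MTT viability assay on exponentially growing K562 cells seeded at 3 × 10³ cells/well, grown 24 h before drug addition. After 72 h drug exposure MTT reagent added. Viability is absorbance as percent of untreated control wells. IC50 is the concentration giving 50% loss of viability. Triplicate wells, at least three separate experiments.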

[5] = tested on: NCI-60 human tumor cell line panel (Homo sapiens); experiment: Growth inhibitory concentration is the concentration that reduced growth of NCI-60 cell lines by 50%

COc1cc(O)c2c(O)cc(-c3ccc(OC)c(F)c3)nc2c1
Activity [1]: 53% | Activity [2]: 26% | Activity [3]: 20%

CCc1ccc(-c2cc(O)c3c(O)cc(OC)cc3n2)cc1
Activity [1]: 48% | Activity [2]: 26% | Activity [3]: 25%

COc1cc(O)c2c(O)cc(-c3ccc(F)c(F)c3)nc2c1
Activity [1]: 69% | Activity [2]: 22% | Activity [3]: 9%

COc1cc(O)c2c(O)cc(-c3cccc(OC(F)(F)F)c3)nc2c1
Activity [1]: 35% | Activity [2]: 32% | Activity [3]: 32%

COc1cc(O)c2c(O)cc(-c3ccccc3)nc2c1
IC50 [4]: 1.8 µM | Activity [1]: 26% | Activity [2]: 7% | Activity [3]: 66% | GI50 [5]: 8.7 µM

COc1cc(O)c2c(O)cc(-c3ccccc3F)nc2c1
IC50 [4]: 1.5 µM | Activity [1]: 37% | Activity [2]: 23% | Activity [3]: 41% | GI50 [5]: 9.9 µM

COc1cc(O)c2c(O)cc(Cc3ccccc3)nc2c1
Activity [1]: 50% | Activity [2]: 41% | Activity [3]: 9%

COc1cc(O)c2c(O)cc(-c3cccnc3)nc2c1
Activity [1]: 31% | Activity [2]: 24% | Activity [3]: 45%

COc1cc(O)c2c(O)cc(-c3cc(F)cc(F)c3)nc2c1
Activity [1]: 40% | Activity [2]: 42% | Activity [3]: 18%

COc1cc(O)c2c(O)cc(-c3ccc(F)cc3)nc2c1
Activity [1]: 36% | Activity [2]: 54% | Activity [3]: 10%

COc1cc2nc(-c3ccccc3)cc(O)c2c(O)c1OC
Activity [1]: 45% | Activity [2]: 47% | Activity [3]: 8%

CCn1c(-c2cccc(F)c2)cc(=O)c2c(O)cc(OC)cc21
Activity [1]: 28% | Activity [2]: 53% | Activity [3]: 19%

COc1cc(O)c2c(O)cc(-c3cccc(C(F)(F)F)c3)nc2c1
Activity [1]: 38% | Activity [2]: 41% | Activity [3]: 20%

COc1cc(O)c2c(O)cc(-c3cccc(CCl)c3)nc2c1
Activity [1]: 51% | Activity [2]: 30% | Activity [3]: 18%

COc1cc(O)c2c(O)cc(-c3cccc(I)c3)nc2c1
Activity [1]: 50% | Activity [2]: 44% | Activity [3]: 6%

COc1cc(O)c2c(O)cc(-c3cccc(-c4ccccc4)c3)nc2c1
Activity [1]: 45% | Activity [2]: 46% | Activity [3]: 9%

Oc1cccc2nc(-c3cccc(F)c3)cc(O)c12
Activity [1]: 33% | Activity [2]: 17% | Activity [3]: 49%

COc1cccc(-c2cc(O)c3c(O)cc(OC)cc3n2)c1
Activity [1]: 41% | Activity [2]: 28% | Activity [3]: 31% | GI50 [5]: 9.7 µM

CCn1c(-c2ccccc2)cc(=O)c2c(O)cc(OC)cc21
Activity [1]: 46% | Activity [2]: 43% | Activity [3]: 11%

COc1cc(O)c2c(O)cc(-c3cccc(F)c3)nc2c1
IC50 [4]: 0.8 µM | Activity [1]: 30% | Activity [2]: 9% | Activity [3]: 60% | GI50 [5]: 14.5 µM

COc1cc(O)c2c(O)cc(-c3cccc(Br)c3)nc2c1
Activity [1]: 37% | Activity [2]: 51% | Activity [3]: 12%

COc1cc2nc(-c3ccccc3)cc(O)c2c(OC)c1OC
Activity [1]: 48% | Activity [2]: 47% | Activity [3]: 5%

Oc1cccc2nc(-c3ccccc3)cc(O)c12
Activity [1]: 52% | Activity [2]: 26% | Activity [3]: 21%

COc1cc(O)c2c(O)cc(-c3ccc(C)c(F)c3)nc2c1
Activity [1]: 54% | Activity [2]: 28% | Activity [3]: 18%

COc1cc(O)c2c(O)cc(-c3cccc(Cl)c3)nc2c1
Activity [1]: 35% | Activity [2]: 33% | Activity [3]: 32%

CC(=O)O[C@H]1C(=O)[C@@]2(C)[C@H]([C@H](OC(=O)c3ccccc3)[C@]3(O)C[C@H](OC(=O)[C@H](O)[C@@H](NC(=O)c4ccccc4)c4ccccc4)C(C)=C1C3(C)C)[C@]1(OC(C)=O)CO[C@@H]1C[C@@H]2O [PACLITAXEL]
Activity [1]: 18% | Activity [2]: 11% | Activity [3]: 71%

CC[C@]1(O)C[C@@H]2CN(CCc3c([nH]c4ccccc34)[C@@](C(=O)OC)(c3cc4c(cc3OC)N(C)[C@H]3[C@@](O)(C(=O)OC)[C@H](OC(C)=O)[C@]5(CC)C=CCN6CC[C@]43[C@@H]65)C2)C1 [VINBLASTINE]
IC50 [4]: 3 µM | Activity [1]: 30% | Activity [2]: 33% | Activity [3]: 37%

From ChEMBL document CHEMBL1138769, “Antimitotic activity of 5-hydroxy-7-methoxy-2-phenyl-4-quinolones” (J Med Chem, 2004)
